Experimental data as given in ChEMBL document CHEMBL5244263, “Studies on fragment-based design of allosteric inhibitors of human factor XIa” (Bioorg Med Chem, 2020).
The source made the active and inactive calls. The rule behind the calls is not given here.

Experiments:
Coagulation factor XI [1] = target: T1, Coagulation factor XI (Homo sapiens, UniProt P03951); experiment: Inhibition of human FXIa using S-2366 as chromogenic substrate preincubated with enzyme for 10 mins followed by substrate addition by spectrophotometric analysis
T1 sequence (P03951 19-387 limits assumed): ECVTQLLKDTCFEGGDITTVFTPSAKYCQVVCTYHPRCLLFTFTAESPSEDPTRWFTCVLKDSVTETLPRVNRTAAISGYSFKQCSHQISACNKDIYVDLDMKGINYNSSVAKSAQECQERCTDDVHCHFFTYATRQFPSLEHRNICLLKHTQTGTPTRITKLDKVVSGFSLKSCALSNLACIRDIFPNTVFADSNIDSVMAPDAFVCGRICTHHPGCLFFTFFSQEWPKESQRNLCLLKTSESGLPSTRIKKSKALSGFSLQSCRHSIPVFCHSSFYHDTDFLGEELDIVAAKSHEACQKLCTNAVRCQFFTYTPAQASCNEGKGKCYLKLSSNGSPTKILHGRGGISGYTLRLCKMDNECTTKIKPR
T1 sequence (P03951 388-625 limits assumed): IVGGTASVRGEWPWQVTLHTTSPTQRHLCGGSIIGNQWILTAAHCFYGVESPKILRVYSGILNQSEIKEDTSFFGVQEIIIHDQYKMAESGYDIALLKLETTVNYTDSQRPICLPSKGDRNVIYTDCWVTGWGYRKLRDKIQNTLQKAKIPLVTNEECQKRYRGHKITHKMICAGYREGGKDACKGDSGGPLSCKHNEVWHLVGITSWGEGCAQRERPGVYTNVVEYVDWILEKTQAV

[2] = target: Chymotrypsinogen A (Bos taurus) (UniProt P00766); experiment: Inhibition of bovine alpha-chymotrypsin at 500 uM by chromogenic substrate hydrolysis assay
[3] = target: Coagulation factor X (Homo sapiens) (UniProt P00742); experiment: Inhibition of human FXa using methoxycarbonyl-D-cyclohexylglycyl-Gly-Arg-p-nitroanilide as substrate at 500 uM by chromogenic substrate hydrolysis assay
Chain of Coagulation factor X (Homo sapiens) (P00742 41-179 limits assumed): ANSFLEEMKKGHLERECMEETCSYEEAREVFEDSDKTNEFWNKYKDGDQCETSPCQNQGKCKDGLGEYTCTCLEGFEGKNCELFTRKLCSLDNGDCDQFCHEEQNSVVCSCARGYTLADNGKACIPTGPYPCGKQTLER
Chain of Coagulation factor X (Homo sapiens) (P00742 235-488 limits assumed): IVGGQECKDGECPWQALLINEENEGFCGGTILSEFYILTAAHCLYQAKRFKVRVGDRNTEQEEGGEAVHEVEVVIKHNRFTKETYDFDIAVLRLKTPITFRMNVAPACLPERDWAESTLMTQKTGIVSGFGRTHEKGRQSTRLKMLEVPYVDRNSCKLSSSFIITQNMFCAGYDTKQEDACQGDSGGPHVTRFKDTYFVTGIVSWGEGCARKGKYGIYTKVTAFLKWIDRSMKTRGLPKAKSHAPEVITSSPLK

Homo sapiens [4] = species on record: Homo sapiens; experiment: Selectivity for inhibition of human FXIa over human FIXa
[5] = target: Plasma kallikrein (Homo sapiens) (UniProt P03952); experiment: Inhibition of Kallikrein in human plasma at 500 uM by chromogenic substrate hydrolysis assay; assay type: cell-free
Chain of Plasma kallikrein (Homo sapiens) (P03952 20-390 limits assumed): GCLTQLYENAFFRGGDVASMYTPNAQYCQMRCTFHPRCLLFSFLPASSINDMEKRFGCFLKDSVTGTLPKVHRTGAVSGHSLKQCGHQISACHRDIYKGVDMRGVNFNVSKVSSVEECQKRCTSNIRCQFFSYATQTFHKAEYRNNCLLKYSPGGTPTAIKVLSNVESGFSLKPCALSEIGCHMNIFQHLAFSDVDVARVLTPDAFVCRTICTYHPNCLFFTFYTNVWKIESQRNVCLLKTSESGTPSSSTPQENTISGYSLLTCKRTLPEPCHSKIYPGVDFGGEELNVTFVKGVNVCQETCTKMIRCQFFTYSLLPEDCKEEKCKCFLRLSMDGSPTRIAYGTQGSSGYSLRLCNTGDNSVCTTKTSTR
Chain of Plasma kallikrein (Homo sapiens) (P03952 391-638 limits assumed): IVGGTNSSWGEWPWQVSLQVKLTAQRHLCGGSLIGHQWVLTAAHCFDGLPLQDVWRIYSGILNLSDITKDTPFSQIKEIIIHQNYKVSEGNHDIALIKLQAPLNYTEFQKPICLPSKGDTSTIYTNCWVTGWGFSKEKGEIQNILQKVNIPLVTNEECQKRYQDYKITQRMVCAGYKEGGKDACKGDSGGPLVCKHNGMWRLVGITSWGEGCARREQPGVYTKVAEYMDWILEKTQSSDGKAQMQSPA

[6] = target: Coagulation factor IX (Homo sapiens) (UniProt P00740); experiment: Inhibition of human FIXa at 500 uM by chromogenic substrate hydrolysis assay
Chain of Coagulation factor IX (Homo sapiens) (P00740 47-191 limits assumed): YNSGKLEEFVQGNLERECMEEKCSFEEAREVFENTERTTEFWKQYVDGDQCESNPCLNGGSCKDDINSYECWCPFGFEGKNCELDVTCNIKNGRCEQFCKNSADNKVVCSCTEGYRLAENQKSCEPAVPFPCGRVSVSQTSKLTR
Chain of Coagulation factor IX (Homo sapiens) (P00740 227-461 limits assumed): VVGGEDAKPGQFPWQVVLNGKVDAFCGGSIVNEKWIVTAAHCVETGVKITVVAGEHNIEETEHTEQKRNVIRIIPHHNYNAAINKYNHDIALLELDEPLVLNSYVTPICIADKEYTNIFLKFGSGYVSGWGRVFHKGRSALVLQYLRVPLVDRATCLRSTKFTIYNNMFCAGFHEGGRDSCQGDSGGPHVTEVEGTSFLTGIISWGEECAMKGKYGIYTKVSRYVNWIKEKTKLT

[7] = target: Prothrombin (Homo sapiens) (UniProt P00734); experiment: Inhibition of human thrombin at 500 uM by chromogenic substrate hydrolysis assay
Homo sapiens [8] = species on record: Homo sapiens; experiment: Selectivity for inhibition of human FXIa over FVIIa (unknown origin)
Homo sapiens [9] = species on record: Homo sapiens; experiment: Selectivity for inhibition of human FXIa over human thrombin
[10] = Selectivity for inhibition of human FXIa over bovine trypsin
Homo sapiens [11] = species on record: Homo sapiens; experiment: Selectivity for inhibition of human FXIa over human FXa
Homo sapiens [12] = species on record: Homo sapiens; experiment: Selectivity for inhibition of human FXIa over Kallikrein in human plasma; assay type: cell-free
Coagulation factor XI [13] = target: T1, Coagulation factor XI; experiment: Inhibition of human FXIa using S-2366 as chromogenic substrate preincubated with enzyme for 10 mins followed by substrate addition by spectrophotometric analysis relative to control; parameters: concentration or dose not given beside the values
Summary of the method: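 hFXIa (0.765 nM final) preincubated with inhibitor or reference solution for 10 min at 37 °C in pH 7.4 buffer (50 mM Tris-HCl, 150 mM NaCl, 0.1% PEG8000, 0.02% Tween80). S-2366 (345 μM final) then added, and residual activity read on a microplate reader.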

[14] = target: T2, Coagulation factor VII (Homo sapiens) (UniProt P08709); experiment: Inhibition of FVIIa (unknown origin) at 500 uM by chromogenic substrate hydrolysis assay
T2 sequence (whole entry): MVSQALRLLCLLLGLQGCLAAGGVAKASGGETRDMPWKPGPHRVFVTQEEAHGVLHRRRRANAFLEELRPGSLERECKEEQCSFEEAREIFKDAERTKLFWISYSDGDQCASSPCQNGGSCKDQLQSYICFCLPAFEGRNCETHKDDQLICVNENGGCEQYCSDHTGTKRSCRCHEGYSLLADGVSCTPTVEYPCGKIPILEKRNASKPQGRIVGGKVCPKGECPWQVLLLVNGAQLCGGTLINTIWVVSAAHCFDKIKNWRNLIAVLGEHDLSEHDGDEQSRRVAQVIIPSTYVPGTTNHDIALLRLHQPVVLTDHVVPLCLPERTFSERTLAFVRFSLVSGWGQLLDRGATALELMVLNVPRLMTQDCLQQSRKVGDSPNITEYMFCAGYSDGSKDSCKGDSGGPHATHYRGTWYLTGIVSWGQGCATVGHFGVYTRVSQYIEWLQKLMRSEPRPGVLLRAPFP

[15] = Selectivity for inhibition of human FXIa over bovine alpha-chymotrypsin
Bos taurus [16] = species on record: Bos taurus; experiment: Inhibition of bovine trypsin using S-2222 as chromogenic substrate at 500 uM by chromogenic substrate hydrolysis assay
Bos taurus [17] = species on record: Bos taurus; experiment: Inhibition of bovine trypsin using S-2222 as chromogenic substrate at >200 uM by chromogenic substrate hydrolysis assay
[18] = target: Coagulation factor X (Homo sapiens) (UniProt P00742); experiment: Inhibition of human FXa using methoxycarbonyl-D-cyclohexylglycyl-Gly-Arg-p-nitroanilide as substrate at >200 uM by chromogenic substrate hydrolysis assay

IC50 (Coagulation factor XI [1]) [µM]	inhibition [2]	inhibition [3]	Selectivity ratio (Homo sapiens [4])	inhibition [5]	inhibition [6]	inhibition [7]	Selectivity ratio (Homo sapiens [8])	Selectivity ratio (Homo sapiens [9])	Selectivity ratio [10]	Selectivity ratio (Homo sapiens [11])	Selectivity ratio (Homo sapiens [12])	inhibition (Coagulation factor XI [13]) [%]	inhibition [14]	Selectivity ratio [15]	inhibition (Bos taurus [16])	inhibition (Bos taurus [17])	inhibition [18]	SMILES
248	inactive	inactive	> 63	inactive	inactive	inactive	> 63	> 63	> 63	> 63	> 63	100	inactive	> 63	inactive			O=c1c2ccccc2nc(-c2cccc(OS(=O)(=O)O)c2)n1Cc1ccc(Cn2c(-c3cccc(OS(=O)(=O)O)c3)nc3ccccc3c2=O)cc1
23	inactive	inactive	> 63	inactive	inactive	inactive	> 63	> 63	> 63	> 63	> 63	96	inactive	> 63	inactive			O=c1c2ccccc2nc(-c2ccc(OS(=O)(=O)O)cc2)n1CCCCCCCn1c(-c2ccc(OS(=O)(=O)O)cc2)nc2ccccc2c1=O
14.5	inactive		> 63	inactive	inactive	inactive	> 63	> 63	> 25	> 25	> 63	96	inactive	> 63		Active	Active	O=c1c2ccccc2nc(-c2ccc(OS(=O)(=O)O)cc2)n1CCCCCCCCCCCn1c(-c2ccc(OS(=O)(=O)O)cc2)nc2ccccc2c1=O
76	inactive	inactive	> 63	inactive	inactive	inactive	> 63	> 63	> 63	> 63	> 63	96	inactive	> 63	inactive			O=c1c2ccccc2nc(-c2ccc(OS(=O)(=O)O)cc2)n1Cc1cccc(Cn2c(-c3ccc(OS(=O)(=O)O)cc3)nc3ccccc3c2=O)c1
415	inactive	inactive	> 63	inactive	inactive	inactive	> 63	> 63	> 63	> 63	> 63	96	inactive	> 63	inactive			O=c1c2ccccc2nc(-c2cccc(OS(=O)(=O)O)c2)n1C/C=C/Cn1c(-c2cccc(OS(=O)(=O)O)c2)nc2ccccc2c1=O
57	inactive	inactive	> 63	inactive	inactive	inactive	> 63	> 63	> 63	> 63	> 63	87	inactive	> 63	inactive			O=c1c2ccccc2nc(-c2ccc(OS(=O)(=O)O)cc2)n1Cc1ccccc1Cn1c(-c2ccc(OS(=O)(=O)O)cc2)nc2ccccc2c1=O
401	inactive	inactive	> 63	inactive	inactive	inactive	> 63	> 63	> 63	> 63	> 63	94	inactive	> 63	inactive			O=c1c2ccccc2nc(-c2cccc(OS(=O)(=O)O)c2)n1CCOCCn1c(-c2cccc(OS(=O)(=O)O)c2)nc2ccccc2c1=O
60	inactive	inactive	> 63	inactive	inactive	inactive	> 63	> 63	> 63	> 63	> 63	92	inactive	> 63	inactive			O=c1c2ccccc2nc(-c2cccc(OS(=O)(=O)O)c2)n1Cc1cccc(Cn2c(-c3cccc(OS(=O)(=O)O)c3)nc3ccccc3c2=O)c1

SMILES	IC50 (Coagulation factor XI [1]) [µM]	inhibition [2]	inhibition [3]	Selectivity ratio (Homo sapiens [4])	inhibition [5]	inhibition [6]	inhibition [7]	Selectivity ratio (Homo sapiens [8])	Selectivity ratio (Homo sapiens [9])	Selectivity ratio [10]	Selectivity ratio (Homo sapiens [11])	Selectivity ratio (Homo sapiens [12])	inhibition (Coagulation factor XI [13]) [%]	inhibition [14]	Selectivity ratio [15]	inhibition (Bos taurus [16])	inhibition (Bos taurus [17])	inhibition [18]
O=c1c2ccccc2nc(-c2ccc(OS(=O)(=O)O)cc2)n1CCCCCCCCn1cc(Cn2c(-c3ccc(OS(=O)(=O)O)cc3)nc3ccccc3c2=O)nn1	39	inactive	inactive	> 63	inactive	inactive	inactive	> 63	> 63	> 63	> 63	> 63	100	inactive	> 63	inactive		
O=c1c2ccccc2nc(-c2ccc(OS(=O)(=O)O)cc2)n1CCCCCCCn1cc(Cn2c(-c3ccc(OS(=O)(=O)O)cc3)nc3ccccc3c2=O)nn1	51	inactive	inactive	> 63	inactive	inactive	inactive	> 63	> 63	> 63	> 63	> 63	103	inactive	> 63	inactive		
O=c1c2ccccc2nc(-c2ccc(OS(=O)(=O)O)cc2)n1CCCCCCCCCCn1cc(Cn2c(-c3ccc(OS(=O)(=O)O)cc3)nc3ccccc3c2=O)nn1	22	inactive	inactive	> 63	inactive	inactive	inactive	> 63	> 63	> 63	> 63	> 63	112	inactive	> 63	inactive		
